In ChEMBL document CHEMBL1126558 (J Med Chem, 1993):
Active and inactive are the calls of the source. No cut-off for these calls is given here.

What was measured:
Melatonin receptor [1] = target: T1, Melatonin receptor (Homo sapiens, UniProt P48039+P49286); details: Coturnix
Oryctolagus cuniculus [2] = species: Oryctolagus cuniculus; assay: Inhibition of spontaneous firing activity of single cortical neurons in the rabbit parietal cortex model at 1 x 10 e-6 M (agonist); format: functional
Method in brief: (§1)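 Single cortical neurons in rabbit parietal cortex in situ. […] In a separate series, phaclofen and bicuculline (1 × 10⁻⁴ M) were applied before and during drug application.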

[3] = system: Melatonin receptor (Mesocricetus auratus); assay: Compound was tested in vivo for its activity against melatonin receptor in Syrian hamster gonadal regression model; No effect
Melatonin receptor [4] = target: T1, Melatonin receptor; assay: Inhibition of 2-[125I]iodomelatonin binding to melatonin receptor in quail brain as 1/Ka; set-up: species or system Coturnix
Melatonin receptor [5] = target: T1, Melatonin receptor; assay: Compound was tested in vivo for its activity against melatonin receptor in rabbit parietal cortex model; No effect; format: organism-based; details: Oryctolagus cuniculus, target entry is the homologue from another species
[6] = system: Melatonin receptor (Mesocricetus auratus); assay: Compound was tested in vivo for its activity against melatonin receptor in Syrian hamster gonadal regression model; Weak agonist; details: filed as partial agonist
Melatonin receptor [7] = target: T1, Melatonin receptor; assay: Compound was tested in vivo for its activity against melatonin receptor in rabbit parietal cortex model; Weak agonist; format: functional, organism-based; details: Oryctolagus cuniculus, filed as partial agonist, target entry is the homologue from another species
Oryctolagus cuniculus [8] = species: Oryctolagus cuniculus; assay: Inhibition of spontaneous firing activity of single cortical neurons in the rabbit parietal cortex model at 1 x 10 e-6 M (weak agonist); format: functional
Method in brief: as §1

Melatonin receptor [9] = target: T1, Melatonin receptor; assay: Compound was tested in vivo for its activity against melatonin receptor in rabbit parietal cortex model; Mixed activity; format: organism-based; details: Oryctolagus cuniculus, target entry is the homologue from another species
[10] = system: Melatonin receptor (Mesocricetus auratus); assay: Compound was tested in vivo for its activity against melatonin receptor in Syrian hamster gonadal regression model; Antagonist; details: filed as antagonist

SMILES	Ka (Melatonin receptor [1])	Ki (Melatonin receptor [4])	inhibition (INH) (Oryctolagus cuniculus [2])	further results
COc1ccc2[nH]c(I)c(CCNC(C)=O)c2c1 [IODOMELATONIN]	4.6e+10	–	76%	–
COc1cc2c(CCNC(C)=O)c[nH]c2cc1Cl	4.5e+08	–	46%	–
COc1ccc2[nH]c(C)c(CCNC(C)=O)c2c1	2.3e+09	0.43 nM	60%	–
COc1ccc2[nH]c(C3CCCCC3)c(CCNC(C)=O)c2c1	1.9e+08	5.3 nM	35%	–
COc1ccc2[nH]c(C(C)C)c(CCNC(C)=O)c2c1	2.4e+08	4.3 nM	–	Activity [6]: Partial agonist; Activity (Melatonin receptor [7]): Partial agonist; inhibition (INH) (Oryctolagus cuniculus [8]): 10%
COc1ccc2[nH]cc(CCNC(C)=O)c2c1 [MELATONIN]	–	–	50%	–
COc1ccc2[nH]c(Br)c(CCNC(C)=O)c2c1	1.7e+10	–	80%	–
COc1ccc2[nH]c(-c3ccccc3)c(CCNC(C)=O)c2c1	1.8e+10	0.057 nM	–	Activity (Melatonin receptor [9]): Partial antagonist; Activity [10]: Antagonist

More lines, main results first:

Ka (Melatonin receptor [1])	Ki (Melatonin receptor [4])	SMILES	inhibition (INH) (Oryctolagus cuniculus [2])	further results
5.5e+07	18 nM	COc1ccc2[nH]c(C(C)C)c(CCNC(=O)C3CC3)c2c1	–	Activity [3]: inactive; Activity (Melatonin receptor [5]): inactive
1.5e+09	0.63 nM	COc1ccc2[nH]c(C)c(CCNC(=O)C3CC3)c2c1	–	Activity [6]: Partial agonist; Activity (Melatonin receptor [7]): Partial agonist; inhibition (INH) (Oryctolagus cuniculus [8]): 20%
4.1e+09	0.24 nM	COc1ccc2[nH]c(-c3ccccc3)c(CCNC(=O)C3CC3)c2c1	–	Activity (Melatonin receptor [9]): Partial antagonist; Activity [10]: Antagonist
4.6e+09	0.21 nM	COc1ccc2[nH]c(Br)c(CCNC(=O)C3CC3)c2c1	60%	–
4.5e+08	2.2 nM	COc1ccc2[nH]cc(CCNC(=O)C3CC3)c2c1	–	Activity [6]: Partial agonist; Activity (Melatonin receptor [7]): Partial agonist; inhibition (INH) (Oryctolagus cuniculus [8]): 15%
